Measurements: paper PMC10505864 (Asian Pacific Journal of Cancer Prevention : APJCP, 2023)
Converted amounts (≈) assume the structure as drawn. Like-named read-outs stand apart in the source and are kept apart here.

What was measured:
[1] = system: MCF-7 (human breast cancer cells); test: MTT cell viability assay on MCF-7 cells; type: cell-based; conditions: for IC50 / inhibition at 30 µg/mL / inhibition at 60 µg/mL / inhibition at 130 µg/mL / inhibition at 250 µg/mL / inhibition at 500 µg/mL / inhibition at 1000 µg/mL: Homo sapiens, MCF7, 48 h; for IC50: read-out: IC50 µg/mL on MCF-7; for inhibition at 30 µg/mL / inhibition at 60 µg/mL / inhibition at 130 µg/mL / inhibition at 250 µg/mL / inhibition at 500 µg/mL / inhibition at 1000 µg/mL: read-out: Inhibition (%) of MCF-7 Cells
In short: (§1)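 PC3 cells grown in RPMI-1640 and MCF-7 cells in DMEM, each with 10% heat-inactivated FBS, penicillin/streptomycin, L-glutamine and amphotericin B. Seeded at 2 × 10^4 cells/well and grown to ~70% confluence (37°C, 5% CO2). Test compounds given as eight serial dilutions, starting at 1 mg/mL for drugs and 2.5 mg/mL for extract, for 48 h. MTT (5 mg/mL solution) added for 4 h at 25°C; A570 read.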

[2] = ref Salemaldajeh et al., 2015; Emad et al., 2018; cited from earlier work
[3] = system: PC3 (human prostate cancer cells); test: MTT cell viability assay on PC3 cells; type: cell-based; conditions: for IC50 / inhibition at 30 µg/mL / inhibition at 60 µg/mL / inhibition at 130 µg/mL / inhibition at 250 µg/mL / inhibition at 500 µg/mL / inhibition at 1000 µg/mL: Homo sapiens, PC-3, 48 h; for IC50: read-out: IC50 µg/mL on PC3; for inhibition at 30 µg/mL / inhibition at 60 µg/mL / inhibition at 130 µg/mL / inhibition at 250 µg/mL / inhibition at 500 µg/mL / inhibition at 1000 µg/mL: read-out: Inhibition (%) of PC3 Cells; for cytotoxicity activity (in words): PC3
In short: as §1

[4] = rat plasma, ref Salemaldajeh et al., 2015, cited from earlier work
[5] = after oral administration; ref Salemaldajeh et al., 2015; Emad et al., 2018; cited from earlier work
[6] = Pharmacokinetic study of CBZ in rat plasma; type: in vivo, rat (Sprague Dawley)
In short: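 Male and female Sprague Dawley rats (~200 g), seven per group, fasted 24 h. Given 10 mg/kg by oral gavage, alone or after 30 mg/kg extract by gavage (three days before, repeated 30 min pre-dose). Orbital blood collected into EDTA from 0–24 h. Plasma precipitated with acetonitrile containing metronidazole benzoate internal standard, then C18 HPLC-UV at 285 nm. Calibration 75–5,000 ng/mL; samples run in duplicate.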

[7] = both, Sprague Dawley, rat, plasma, po, 10 mg/kg
[8] = rat plasma, CBZ 10 mg/kg oral gavage, alone, listed as CBZ alone

Row | SMILES | IC50 [1] [µg/mL] | inhibition at 30 µg/mL [1] [%] | inhibition at 60 µg/mL [1] [%] | inhibition at 130 µg/mL [1] [%] | inhibition at 250 µg/mL [1] [%] | inhibition at 500 µg/mL [1] [%] | inhibition at 1000 µg/mL [1] [%] | IC50 [3] [µg/mL] | inhibition at 30 µg/mL [3] [%] | inhibition at 60 µg/mL [3] [%] | inhibition at 130 µg/mL [3] [%] | inhibition at 250 µg/mL [3] [%] | inhibition at 500 µg/mL [3] [%] | inhibition at 1000 µg/mL [3] [%] | cytotoxicity activity (in words) ([3]; MTT, 48 h) | other results
1 | NC(=O)N1c2ccccc2C=Cc2ccccc21 [CBZ, carbamazepine] | 250 ± 44 (≈ 1060 µM) | 11.9 | 19.7 | 30.1 | 53.2 | 69.3 | 83.3 | 130 ± 27 (≈ 550 µM) | 29.7 | 31.4 | 53 | 87.5 | 95.1 | 93.4 | robust | drug excreted unchanged without metabolism [2]: about 5%; Cmax ([4]; CBZ alone): 4,130 ng/mL; Cmax ([4]; CBZ combined with graviola juice): 2,886 ng/mL; binds to plasma proteins [5]: approximately 75%; concentration at 24 h ([6]; both, Sprague Dawley, rat, plasma, oral, 10 mg/kg): 65.2 ng/mL; Cmax [6, 7]: 4630 ng/mL; Tmax [6, 7]: 3.5 h; k el [6, 7]: 5e-05 s⁻¹; AUC (0–24 h) [6, 8]: 49225 ng·h/mL; Half-life [6, 8]: 3.78 h
2 | N.N.[Cl][Pt][Cl] [Cisplatin] |  |  |  |  |  |  |  |  |  |  |  |  |  |  |  | IC50 µg/mL on MCF-7 ([1]; MTT, 48 h, mean ± SD): 14.6 ± 2.4 µg/mL; IC50 µg/mL on PC3 ([3]; MTT, 48 h, mean ± SD): 8.6 ± 1.5 µg/mL
3 | COc1cccc2c1C(=O)c1c(O)c3c(c(O)c1C2=O)C[C@@](O)(C(=O)CO)C[C@@H]3O[C@H]1C[C@H](N)[C@H](O)[C@H](C)O1 [Doxorubicin] | 0.64 ± 0.04 (≈ 1.18 µM) |  |  |  |  |  |  | 0.62 ± 0.06 (≈ 1.14 µM) |  |  |  |  |  |  |  | 
4 | CCCC(CCC)C(=O)O [VPA, valproic acid] | > 1000 | 10.6 | 8.5 | 13.4 | 15.7 | 14.7 | 24.9 | > 1000 | 19.8 | 10.7 | 2.62 | 0.74 | 0.24 | 26.7 | weak | cytotoxicity activity (in words) ([1]; MCF-7, MTT, 48 h): weak
